Measurements: article PMC3419923 (The EMBO Journal, 2012)

Tested on: PepTSt
Assay: Kinetics of proton-driven glycylsarcosine uptake in PepTSt proteoliposomes
Assay type: biochemical, Streptococcus thermophilus
Conditions: proton-driven proteoliposome uptake, pH 6.5
Method in brief: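 PepTSt proteoliposomes (1:40 protein:lipid, extruded 400 nm) loaded with 20 mM KPi pH 6.50, 100 mM K acetate, 2 mM MgSO4. Diluted 1:50 into 20 mM NaPIPES […], 2 mM MgSO4, 10 μM valinomycin, giving an inside-negative potential that drives H+/peptide uptake. 3H peptide added at varying concentrations, 25°C. Quenched with ice-cold LiCl, filtered, counted, and converted to molar amounts via standard curves.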

For glycylsarcosine, the “maximal rate of uptake, Vmax” value was 631 nmol min^−1 mg^−1 PepTSt.
